From paper PMC4963206 (ChemMedChem, 2016)
“And” between values parts separate entries of the source, which are not always exact repeats. Equal values may be shown once.

Assays:
Plasma protein binding = assay type: in vitro ADME; settings: CD-1 mice plasma, dialysis 6 hours, 37°C
How it was run: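 Plasma protein isolated from CD-1 mice was spiked with the test compound and dialysed against PBS for 6 hours at 37°C under 5% CO₂. Plasma and buffer compartments were both analysed to give the percentage of free compound. Ketoconazole was the positive control.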

[1] = In vivo bioavailability / plasma pharmacokinetics, IP injection; parameters: species or system CD-1 mice
How it was run: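 CD-1 mice received 20 mg/kg IP in 10% DMA, 65% PEG 400, 25% saline. Parent compound in plasma was measured to give concentration–time profiles. In one study, a cohort of 3 mice was sampled at 15, 30, 60, 90, 180 and 360 min post-dose, and plasma was analysed for parent compound by LC-MS.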

STAT3 [2] = target: T1, STAT3 (Homo sapiens, UniProt P40763); experiment: 19F NMR examination of binding to STAT3; settings: 100 μM compound with STAT3, 37 °C, 1 hour
AR230 cells = experiment: Phenotypic screening / cytotoxicity in CML cell line AR230; assay type: cell-based; settings: read-out: IC50 AR230
STAT1 = target: T2, STAT1 (Homo sapiens, UniProt P42224); experiment: Competitive fluorescence polarization; assay type: binding
T2 sequence (P42224 1-750): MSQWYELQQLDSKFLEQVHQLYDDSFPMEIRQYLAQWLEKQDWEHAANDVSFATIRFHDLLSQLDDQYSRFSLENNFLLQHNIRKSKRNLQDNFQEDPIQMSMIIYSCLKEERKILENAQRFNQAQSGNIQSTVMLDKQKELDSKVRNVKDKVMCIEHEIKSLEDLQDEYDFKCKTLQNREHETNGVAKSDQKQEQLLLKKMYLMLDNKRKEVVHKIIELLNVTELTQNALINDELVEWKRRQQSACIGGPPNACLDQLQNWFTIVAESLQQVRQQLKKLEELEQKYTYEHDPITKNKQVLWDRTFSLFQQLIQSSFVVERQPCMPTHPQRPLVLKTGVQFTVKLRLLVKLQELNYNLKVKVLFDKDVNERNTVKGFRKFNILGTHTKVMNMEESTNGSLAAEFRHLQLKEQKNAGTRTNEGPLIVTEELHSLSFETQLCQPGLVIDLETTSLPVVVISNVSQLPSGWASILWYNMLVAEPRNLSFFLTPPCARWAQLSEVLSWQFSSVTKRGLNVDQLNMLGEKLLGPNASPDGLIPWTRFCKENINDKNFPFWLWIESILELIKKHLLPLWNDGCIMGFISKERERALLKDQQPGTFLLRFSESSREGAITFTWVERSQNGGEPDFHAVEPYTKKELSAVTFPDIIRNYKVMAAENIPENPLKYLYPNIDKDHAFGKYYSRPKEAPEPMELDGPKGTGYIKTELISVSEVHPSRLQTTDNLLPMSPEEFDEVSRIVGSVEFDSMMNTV
How it was run: (§1)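 Competitive binding assay in which the test compound displaces a fluoresceinated peptide from the SH2 domain, read by fluorescence polarization. IC50 is reported with a 95% confidence interval, and Ki is reported alongside it.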

[3] = 19F NMR monitoring of reaction with glutathione; assay type: physicochemical; settings: 100 μM, 10 equivalents of glutathione, 37 °C, 15 hours
How it was run: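 Samples were in 100 mM HEPES pH 7.2, 150 mM NaCl, with 10% […] and 1% DMSO final. Test compound at 100 μM was incubated with 10 equivalents of glutathione for 15 hours at 37°C. ¹⁹F NMR spectra were recorded at 37°C on a 600 MHz spectrometer with a room-temperature H(F)CN probe.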

[4] = Metabolic stability in CD-1 mouse hepatocytes; assay type: in vitro ADME
How it was run: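 CD-1 mouse hepatocytes were incubated with the test compound for 120 min. Remaining parent compound was quantified by LC-MS/MS at regular time points to assess metabolic degradation.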

AR230^R cells = experiment: Phenotypic screening / cytotoxicity in TKI-resistant CML cell line AR230^R; assay type: cell-based
[5] = system: pSTAT3 / STAT3 in AR230^R cells; assay type: cell-based; settings: 10 μM, 2 hours pre-treatment, IL-6 and IFN stimulation
STAT3 [6] = target: T1, STAT3; experiment: Competitive fluorescence polarization; assay type: binding
How it was run: as §1

T1 sequence (P40763 whole entry, species assumed): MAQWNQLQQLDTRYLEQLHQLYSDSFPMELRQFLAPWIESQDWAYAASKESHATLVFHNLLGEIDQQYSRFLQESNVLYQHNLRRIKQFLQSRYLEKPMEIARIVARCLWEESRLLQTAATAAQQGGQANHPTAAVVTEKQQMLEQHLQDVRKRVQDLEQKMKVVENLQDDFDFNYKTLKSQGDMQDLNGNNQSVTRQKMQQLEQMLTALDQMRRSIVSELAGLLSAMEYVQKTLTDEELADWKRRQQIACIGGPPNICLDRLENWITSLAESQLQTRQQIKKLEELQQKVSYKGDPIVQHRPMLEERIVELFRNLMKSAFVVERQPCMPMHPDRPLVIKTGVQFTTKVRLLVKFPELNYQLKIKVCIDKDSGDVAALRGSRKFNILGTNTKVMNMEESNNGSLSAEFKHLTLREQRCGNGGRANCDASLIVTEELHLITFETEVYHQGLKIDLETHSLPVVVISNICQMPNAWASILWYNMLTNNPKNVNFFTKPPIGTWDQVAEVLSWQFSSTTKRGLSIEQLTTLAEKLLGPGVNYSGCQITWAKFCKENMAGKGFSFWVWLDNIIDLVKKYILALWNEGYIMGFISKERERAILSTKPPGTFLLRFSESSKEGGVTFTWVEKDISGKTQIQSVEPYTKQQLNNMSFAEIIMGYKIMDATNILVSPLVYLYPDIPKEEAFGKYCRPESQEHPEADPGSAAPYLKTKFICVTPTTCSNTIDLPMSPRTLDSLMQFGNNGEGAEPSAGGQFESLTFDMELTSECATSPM

bound to mouse plasma proteins (Plasma protein binding): 99.7%
plasma concentration for the first 120 mins ([1]; CD-1 mice, IP 20 mg/kg): above 2000 ng/mL
half-life ([1]; male, CD-1, mouse, plasma, ip, 20 mg/kg): 1.42 h
mode of interaction with STAT3 (19F NMR, fluoride ion production) (STAT3 [2]): non-covalent
Ki (STAT1): > 250 µM
reaction with glutathione (19F NMR) [3]: inert to glutathione
fold more resistant to metabolism than SH-4-54 [4]: ~ 4 fold
IC50 (STAT3 [6]): 30 µM
Ki (STAT3 [6]; Ki STAT3, disruption of STAT3:IL-6R/gp130 peptide complex, FP): 15 µM and 15.3 µM
SMILES: CC(C)(C)c1ccc(CN(C(=O)CN(C2CC2)S(=O)(=O)c2c(F)c(F)cc(F)c2F)c2ccc(C(=O)O)cc2)cc1 [AM-1-124, 4-(N-(4-(tert-butyl)benzyl)-2-(N-cyclopropyl-2,3,5,6-tetrafluorophenylsulfonamido)acetamido)benzoic acid]
IC50 (AR230 cells): 26.9 µM
fold improvement in selectivity vs SH-4-54 (AR230^R cells): 5 fold
fold selectivity for AR230^R over AR230 cells (AR230^R cells): 5.6 fold
Fold Difference (AR230^R cells; Table 5, AR230 vs AR230^R): 5.6
IC50 (AR230^R cells; read-out: IC50 AR230^R): 4.8 µM
cytokine-induced pSTAT3 activation [5]: partially inhibited cytokine-induced pSTAT3 activation
nuclear STAT3 protein localization [5]: reduced the nuclear STAT3 protein localization
